In ChEMBL document CHEMBL1132637, “Design and synthesis of potent, selective, and orally bioavailable tetrasubstituted imidazole inhibitors of p38 mitogen-activated protein kinase” (J Med Chem, 1999):

Experiments:
[1] = (§1) Clpl value in rat; format: ADME, organism-based; conditions: plasma, read-out: Clpl
Summary of the method: (§2)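 Male Sprague-Dawley rats, n = 3, dosed iv at 2 mg/kg or orally at 10 mg/kg. Mean plasma concentrations were followed over time. Pharmacokinetic parameters were derived from these plasma profiles.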

MAP kinase p38 [2] = target: T1, MAP kinase p38 (Homo sapiens, UniProt O15264+Q15759+Q16539+P53778); assay: Inhibition of Mitogen-activated protein kinase p38; format: protein assay
[3] = target: T2, Mitogen-activated protein kinase 9 (Homo sapiens, UniProt P45984); assay: Inhibition of c-Jun N-terminal kinase 2-alpha 1
Target sequence in this assay (P45984 whole entry): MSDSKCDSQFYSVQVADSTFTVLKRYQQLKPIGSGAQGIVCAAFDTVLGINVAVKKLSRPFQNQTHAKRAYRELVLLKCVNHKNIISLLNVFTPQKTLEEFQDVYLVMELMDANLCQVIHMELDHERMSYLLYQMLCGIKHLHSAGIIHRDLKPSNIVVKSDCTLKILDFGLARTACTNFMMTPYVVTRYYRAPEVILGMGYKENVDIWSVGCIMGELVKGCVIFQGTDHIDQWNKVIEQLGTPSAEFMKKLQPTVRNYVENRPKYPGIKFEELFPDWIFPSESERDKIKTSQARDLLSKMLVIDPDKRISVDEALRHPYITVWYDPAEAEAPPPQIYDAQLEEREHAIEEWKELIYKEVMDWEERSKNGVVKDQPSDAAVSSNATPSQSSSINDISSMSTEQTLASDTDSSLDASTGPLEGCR

[4] = target: T3, RAF proto-oncogene serine/threonine-protein kinase (Homo sapiens, UniProt P04049); assay: Inhibition human c-Raf kinase at 1000 nM
T3 sequence (P04049 whole entry): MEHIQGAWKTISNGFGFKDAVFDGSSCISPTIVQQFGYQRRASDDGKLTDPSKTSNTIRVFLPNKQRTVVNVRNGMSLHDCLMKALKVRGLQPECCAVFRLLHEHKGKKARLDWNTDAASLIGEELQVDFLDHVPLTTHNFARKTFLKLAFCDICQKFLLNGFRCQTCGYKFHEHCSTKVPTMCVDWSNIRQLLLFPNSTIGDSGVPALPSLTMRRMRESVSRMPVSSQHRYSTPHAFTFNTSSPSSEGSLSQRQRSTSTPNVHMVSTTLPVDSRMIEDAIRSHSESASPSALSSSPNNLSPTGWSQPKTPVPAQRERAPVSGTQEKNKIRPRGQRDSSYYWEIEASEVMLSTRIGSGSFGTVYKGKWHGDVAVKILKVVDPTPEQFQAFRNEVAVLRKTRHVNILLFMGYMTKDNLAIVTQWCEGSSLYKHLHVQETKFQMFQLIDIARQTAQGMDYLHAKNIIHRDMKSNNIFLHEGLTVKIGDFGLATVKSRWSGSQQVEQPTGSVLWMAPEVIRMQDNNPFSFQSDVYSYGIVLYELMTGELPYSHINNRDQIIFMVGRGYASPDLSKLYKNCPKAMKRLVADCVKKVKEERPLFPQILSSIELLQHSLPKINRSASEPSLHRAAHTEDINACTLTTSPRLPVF

[5] = (§3) Intravenous half life in rat was determined; format: ADME, organism-based; conditions: in vivo; summary of the method: as §2
[6] = (§4) Vd sss value in rat; format: ADME, organism-based; conditions: in vivo, read-out: Vdss; summary of the method: as §2
[7] = Bioavailability in rat; format: ADME, organism-based; conditions: in vivo; summary of the method: as §2
[8] = target: T3, RAF proto-oncogene serine/threonine-protein kinase; assay: Inhibitory activity against recombinant human RAF proto-oncogene serine/threonine-protein kinase
MAP kinase p38 [9] = target: T1, MAP kinase p38; assay: Inhibitory activity against Mitogen-activated protein kinase p38 (MAP kinase); format: protein assay
[10] = target: T2, Mitogen-activated protein kinase 9; assay: Inhibition of c-Jun N-terminal kinase 2-alpha 1 at 40000 nM
Target sequence in this assay (P45984 whole entry, looked up): as the sequence (P45984 whole entry) above

[11] = target: T3, RAF proto-oncogene serine/threonine-protein kinase; assay: Inhibition of human RAF kinase at 5000 nM
[12] = Oral maximum concentration in rat; format: ADME, organism-based; design: route oral; conditions: in vivo; summary of the method: as §2
[13] = Intravenous half life in rat; format: ADME, organism-based; conditions: in vivo; summary of the method: as §2
Rattus norvegicus [14] = species: Rattus norvegicus; assay: as §1; format: ADME, organism-based; conditions: in vivo; summary of the method: as §2
[15] = target: T3, RAF proto-oncogene serine/threonine-protein kinase; assay: Inhibition of human c-Raf kinase
Rattus norvegicus [16] = assay: as §3; format: ADME, organism-based; conditions: in vivo; summary of the method: as §2
MAP kinase p38 [17] = target: T1, MAP kinase p38; assay: Inhibition of LPS-induced release of Tumor necrosis factor-alpha (TNF-alpha) from human whole blood; format: functional, tissue-based
Rattus norvegicus [18] = species: Rattus norvegicus; assay: as §4; format: ADME, organism-based; conditions: in vivo; summary of the method: as §2
Protein kinase C (PKC) = assay: Inhibition of Protein kinase C; format: protein assay
Summary of the method: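 PKC (isozyme mix) was run at room temperature with 10 µM [33P]ATP and 70 µg/mL myelin basic protein substrate, under the supplier's conditions. Stopped with EDTA/pyrophosphate, filter-captured and counted by scintillation.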

[19] = target: T2, Mitogen-activated protein kinase 9; assay: Inhibition of c-Jun N-terminal kinase 2-alpha 2
Target sequence in this assay (P45984 whole entry): as above

[20] = target: cAMP-dependent protein kinase (PKA) (Homo sapiens, UniProt P22694+P17612+P22612); assay: Inhibition of Protein kinase A; format: protein assay
Summary of the method: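 PKA was run at room temperature with 10 µM [33P]ATP and 10 µM kemptide substrate, under the supplier's conditions. The reaction was stopped with 75 mM phosphoric acid. Product was captured on phosphocellulose filters, washed with phosphoric acid and counted by scintillation.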

[21] = target: Dual specificity mitogen-activated protein kinase kinase; MEK1/2 (Homo sapiens, UniProt P36507+Q02750); assay: Inhibition of MEK-1, Mitogen activated protein kinase kinase 1; format: protein assay

| Compound | IC50 [3] | IC50 [8] | IC50 (MAP kinase p38 [9]) | further results |
| --- | --- | --- | --- | --- |
| Nc1nccc(-c2[nH]c(C3CCNCC3)nc2-c2cccc(C(F)(F)F)c2)n1 | 3300 nM |  |  | clearance [1]: 167 mL/min/kg; IC50 (MAP kinase p38 [2]): 7 nM; inhibition [4]: 36%; half-life [5]: 0.132 h; Vd [6]: 1.23 L/kg; bioavailability [7]: 0% |
| COc1ccc(CNc2nccc(-c3[nH]c(-c4ccccc4)nc3-c3ccccc3)n2)cc1 | 98 nM | 1000 nM | 38 nM |  |
| c1ccc(-c2nc(-c3ccccc3)c(-c3ccncn3)[nH]2)cc1 | 1420 nM | 5000 nM | 700 nM |  |
| C[C@H](Nc1nccc(-c2nc(C3CCNCC3)n(C)c2-c2cccc(C(F)(F)F)c2)n1)c1ccccc1 |  |  |  | inhibition [10]: 37%; inhibition [11]: 26% |
| CNc1nccc(-c2[nH]c(-c3ccccc3)nc2-c2ccccc2)n1 | 175 nM | 2100 nM | 120 nM |  |
| Fc1ccc(-c2[nH]c(C3CCCCC3)nc2-c2ccncc2)cc1 | 29 nM | 135 nM | 70 nM |  |
| Nc1nccc(-c2[nH]c(-c3ccccc3)nc2-c2ccccc2)n1 | 180 nM | 750 nM | 57 nM |  |
| c1ccc(-c2ccc(-c3[nH]c(-c4ccccc4)nc3-c3ccncc3)cc2)cc1 |  | 2500 nM | 1000 nM |  |
| COc1ccc(CNc2nccc(-c3[nH]c(C4CCNCC4)nc3-c3cccc(C(F)(F)F)c3)n2)cc1 | 735 nM |  |  | IC50 (MAP kinase p38 [2]): 7.6 nM; inhibition [4]: 66% |
| Fc1ccc(-c2nc[nH]c2-c2ccncc2)cc1 | 195 nM | 1300 nM | 170 nM |  |
| Fc1ccc(-c2[nH]c(C3CCCNC3)nc2-c2ccncc2)cc1 (stereo unspecified) | 140 nM | 110 nM |  |  |
| C[C@H](Nc1nccc(-c2c(-c3cccc(C(F)(F)F)c3)nc(C3CCNCC3)n2C)n1)c1ccccc1 |  |  |  | clearance [1]: 38.3 mL/min/kg; Cmax [12]: 780 nM; half-life [13]: 4.9 h; Vd [6]: 12.7 L/kg; bioavailability [7]: 64% |
| C[C@H](Nc1nccc(-c2[nH]c(C3CCNCC3)nc2-c2cccc(C(F)(F)F)c2)n1)c1ccccc1 | 1750 nM |  |  | Clpl (Rattus norvegicus [14]): 146 mL/min/kg; IC50 (MAP kinase p38 [2]): 0.75 nM; IC50 [15]: 3500 nM; T1/2 (Rattus norvegicus [16]): 1 min; IC50 (MAP kinase p38 [17]): 6 nM; Vdss (Rattus norvegicus [18]): 6.5 L/kg; bioavailability [7]: 0% |
| COC(=O)c1ccc(-c2[nH]c(-c3ccccc3)nc2-c2ccncc2)cc1 |  |  |  | IC50 (MAP kinase p38 [2]): > 10000 nM; IC50 [15]: 320 nM |
| C[C@@H](Nc1nccc(-c2[nH]c(C3CCNCC3)nc2-c2cccc(C(F)(F)F)c2)n1)c1ccccc1 | 295 nM | 4500 nM | 0.97 nM | IC50 (MAP kinase p38 [17]): 0.4 nM |
| c1ccc(-c2nc(-c3ccncc3)c(-c3ccc(C4CCCCC4)cc3)[nH]2)cc1 |  | 570 nM | > 10000 nM |  |
| Fc1ccc(-c2[nH]c(C3CCNCC3)nc2-c2ccncc2)cc1 | 210 nM | 80 nM | 9 nM |  |
| FC(F)(F)c1cccc(-c2nc(-c3ccccc3)[nH]c2-c2ccncc2)c1 | 910 nM |  |  | IC50 (MAP kinase p38 [2]): 86 nM; IC50 [15]: 2600 nM |
| C[C@H](Nc1cc(-c2c(-c3cccc(C(F)(F)F)c3)nc(C3CCNCC3)n2C)ccn1)c1ccccc1 | 1170 nM |  |  | IC50 (Protein kinase C (PKC)): > 1500 nM; IC50 [19]: 2200 nM; clearance [1]: 63 mL/min/kg; Cmax [12]: 390 nM; IC50 [15]: 810 nM; IC50 [20]: > 1500 nM; half-life [5]: 2.85 h; IC50 [21]: > 10000 nM; Vd [6]: 12.3 L/kg; bioavailability [7]: 85% |

Second part, led by results:

| IC50 [3] | IC50 [8] | IC50 (MAP kinase p38 [9]) | Compound | further results |
| --- | --- | --- | --- | --- |
|  | 86 nM | 970 nM | N#Cc1ccc(-c2[nH]c(-c3ccccc3)nc2-c2ccncc2)cc1 |  |
| 130 nM | 380 nM | 180 nM | c1ccc(-c2nc(-c3ccccc3)c(-c3ccncc3)[nH]2)cc1 |  |
|  | 950 nM | 300 nM | COc1ccc(-c2nc(-c3ccccc3)[nH]c2-c2ccncc2)cc1 |  |
|  | > 10000 nM | 2100 nM | CC(C)c1ccc(-c2[nH]c(-c3ccccc3)nc2-c2ccncc2)cc1 |  |
|  | 390 nM | 1400 nM | Oc1ccc(-c2[nH]c(-c3ccccc3)nc2-c2ccncc2)cc1 |  |
|  | 23 nM | 140 nM | Oc1cccc(-c2nc(-c3ccccc3)[nH]c2-c2ccncc2)c1 |  |
|  | 20 nM | 28 nM | Clc1ccc(-c2[nH]c(-c3ccccc3)nc2-c2ccncc2)cc1Cl |  |
|  | 610 nM | 150 nM | Clc1ccccc1-c1nc(-c2ccccc2)[nH]c1-c1ccncc1 |  |
|  | 1400 nM | 200 nM | FC(F)(F)c1ccc(-c2[nH]c(-c3ccccc3)nc2-c2ccncc2)cc1 |  |
|  | 56 nM | 48 nM | Clc1ccc(-c2nc(-c3ccccc3)[nH]c2-c2ccncc2)cc1 |  |
|  | 210 nM | 550 nM | COc1cccc(-c2[nH]c(-c3ccccc3)nc2-c2ccncc2)c1 |  |
|  | 1600 nM | 137 nM | Clc1cc(Cl)cc(-c2[nH]c(-c3ccccc3)nc2-c2ccncc2)c1 |  |
|  | 90 nM | 130 nM | Clc1cccc(-c2nc(-c3ccccc3)[nH]c2-c2ccncc2)c1 |  |
|  | 3000 nM | 495 nM | Fc1cccc(-c2[nH]c(-c3ccccc3)nc2-c2ccncc2)c1 |  |
